Bioassay records from PubChem BioAssay.
m5-HT2A agonist – mouse Htr2a agonists via beta-arrestin recruitment, primary screen, cell-based, luminescence; CHO-K1 mHTR2A beta-arrestin complementation; percent of 30 µM serotonin response; activation, % at 7.6 µM; 360,000 tested, 0.66% active; AID 624169, 2012;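 active means activation above a run cutoff, the mean activation of all tested compounds plus 3 SD, cut at about 14% in these data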;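 further: 0% = plate median of compound wells and 100% = 30 µM serotonin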
PREPL inhibitor – PREPL enzyme inhibitors, primary screen, biochemical, fluorescence polarization. AID 2751, 2010. Prolyl endopeptidase-like (Homo sapiens), Q4J6C6. inhibition, % at 5.96 µM. recombinant PREPL, fluorescence polarization activity-based probe. 320,000 tested, 0.68% active; in the data active means inhibition above about 43%;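 further: 0% = enzyme with DMSO and 100% = wells lacking enzyme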
Target sequence (Q4J6C6 whole entry, looked up): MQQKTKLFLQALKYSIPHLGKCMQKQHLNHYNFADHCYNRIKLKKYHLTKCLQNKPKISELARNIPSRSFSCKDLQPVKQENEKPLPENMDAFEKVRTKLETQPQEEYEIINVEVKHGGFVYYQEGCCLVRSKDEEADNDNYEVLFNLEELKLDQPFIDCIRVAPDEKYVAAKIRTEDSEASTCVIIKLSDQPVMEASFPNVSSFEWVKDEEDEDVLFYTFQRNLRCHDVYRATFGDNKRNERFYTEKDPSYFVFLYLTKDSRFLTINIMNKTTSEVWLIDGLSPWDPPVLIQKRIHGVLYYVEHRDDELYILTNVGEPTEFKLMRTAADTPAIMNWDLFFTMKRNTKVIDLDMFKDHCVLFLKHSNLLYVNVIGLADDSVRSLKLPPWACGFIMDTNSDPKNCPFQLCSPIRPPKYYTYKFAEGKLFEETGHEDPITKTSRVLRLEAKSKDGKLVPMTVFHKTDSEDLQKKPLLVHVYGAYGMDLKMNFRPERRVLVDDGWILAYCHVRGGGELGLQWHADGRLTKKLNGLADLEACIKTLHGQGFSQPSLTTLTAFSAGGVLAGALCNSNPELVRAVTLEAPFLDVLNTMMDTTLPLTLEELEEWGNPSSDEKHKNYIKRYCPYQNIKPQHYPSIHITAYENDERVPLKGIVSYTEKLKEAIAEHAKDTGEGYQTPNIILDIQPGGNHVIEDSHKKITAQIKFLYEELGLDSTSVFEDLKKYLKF
NTR1 ag – agonists of human NTR1, primary screen, imaging, U2OS cells, beta-arrestin-GFP, high content; NTR1-U2OS beta-arrestin-GFP spot imaging, agonist mode; 330,000 tested, 0.17% active; activation, % at 20 µM; Neurotensin receptor type 1 (Homo sapiens), P30989;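 active means activation at or above 40% of the spot to cytoplasm intensity ratio, with at least 20 cells analyzed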;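 further: 0% = DMSO without peptide and 100% = 100 nM NTR1 peptide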
MC4R antag cAMP – MC4R antagonists of cAMP signaling, primary screen, cell-based, TR-FRET, antagonist arm of biased-ligand search; Melanocortin receptor 4 (Homo sapiens), P32245; MC4R-expressing cells, MTII-stimulated cAMP, LANCE TR-FRET; inhibition, % at 6.5 µM; 360,000 tested, 0.48% active;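 active means inhibition above its plate's cutoff, the mean of tested wells on that plate plus 3 SD, cut at about 29% in these data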;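 further: 0% = Melanotan II alone and 100% = Melanotan II plus saturating MCL0020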
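material = U2OS cells stably expressing human melanocortin 4 receptor (MC4R) | also added = Melanotan II challenge | dosing = single nominal compound dose of 6.5 µM | detection = TR-FRET with Eu-cAMP and labeled anti-cAMP, 671 nm | replication = singlicate | timing = compound 30 min, challenge 1 h, detection 1 h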
Lipid droplet – inhibitors of hepatocyte lipid droplet formation, primary screen, imaging, high-throughput imaging, BODIPY stain; 240,000 tested, 0.4% active; AML12 mouse hepatocytes, oleate lipid droplets; inhibition, % at 6.5 µM; AID 1656, 2009;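 active means lipid droplet intensity inhibited by at least 50%, with more than 500 cells counted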
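Assay system: AML12 mouse liver cells | Compound dosing: One dose, 6.5 µM compound | Read-out basis: Droplet intensity reduction, % inhibition | Measured by: Fluorescence imaging, 20x objective, two fields per well | Schedule: Overnight treatment with compound plus oleate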
MC4R ag barr – MC4R agonists recruiting beta-arrestin, primary screen, cell-based, luminescence, agonist arm of biased-ligand search. Melanocortin receptor 4 (Homo sapiens), P32245. U2OS MC4R beta-arrestin complementation; percent of melanotan II response, DMSO zero. activation, % at 8.9 µM. 360,000 tested, 0.98% active. AID 540308, 2011;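 active means activation above a per-plate cutoff, the mean activation of sample wells on that plate plus 3 SD, cut at about 8% in these data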
U2OS cAMP counter – nonselective cAMP signaling inhibitors, parental cells, counter-screen for MC4R biased antagonist project, cell-based, TR-FRET, U2OS, forskolin, triplicate; LANCE TR-FRET; shares compounds with MC4R antag cAMP; AID 602193, 2012; inhibition, % at 6.5 µM; 1,600 tested, 26% active;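 active means mean inhibition over triplicates above the low-control well mean plus 3 SD, set per campaign, cut at about 13% in these data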;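 further: signal is single emission at 671 nm which falls as cellular cAMP rises; 0% = forskolin-stimulated wells and 100% = buffer without forskolin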
MC4R antag conf – MC4R cAMP antagonists, retest, confirmation, cell-based, TR-FRET; 1,600 tested, 27% active; inhibition, % at 6.5 µM; shares compounds with MC4R antag cAMP; MC4R-expressing cells, MTII-stimulated cAMP; in the data active means inhibition above about 29%;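 further: 0% = agonist stimulated wells alone and 100% = agonist stimulated wells plus saturating reference antagonist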
Active calls of the source: *; · = not tested or not shown. An excerpt weighted towards active compounds, which were near 2.7% of everything screened.

SMILES	m5-HT2A agonist	PREPL inhibitor	NTR1 ag	MC4R antag cAMP	Lipid droplet	MC4R ag barr	U2OS cAMP counter	MC4R antag conf
CC(=O)Nc1ccc(OCC(O)Cn2c(CO)nc3ccccc32)cc1 (stereo unspecified)	0.8	-2.7	1.1	31.5*	5.5	-0.3	-0.4	8.3
CCc1ccc(NC(=O)c2nc(S(=O)(=O)Cc3ccccc3)ncc2Cl)cc1	-4.0	-3.3	-1.9	36.4*	-4.1	-6.5	12.1	16.5
CCOC(=O)c1ccccc1NC(=O)COC(=O)c1ccc(OCC(=O)N2CCOCC2)c(OCC)c1	-3.5	·	·	29.8*	·	9.1*	0.0	3.7
Cc1ccc(C)c(OCCn2cc(/C=C(\C#N)C(=O)NCc3cccs3)c3ccccc32)c1	-0.5	-15.2	1.6	0.9	-5.5	-2.2	·	·
O=C(COC(=O)c1cnc(Cl)c(Cl)c1)NCCC1=CCCCC1	1.3	5.0	8.4	37.9*	2.6	-2.4	27.6*	35.7*
Cn1c(SCc2cccnc2)nc2c(c1=O)SCC2	-1.8	1.5	3.3	-1.2	1.7	0.1	·	·
O=C(COC(=O)CNC(=O)c1cccc(OC(F)F)c1)NCc1ccc2c(c1)OCO2	-5.9	-1.0	-1.3	32.7*	·	-2.2	19.6*	39.6*
O=C(OCCC12CC3CC(CC(C3)C1)C2)c1ccc(NCc2cc(O)ccc2O)cc1	5.9	·	·	-9.7	·	1.6	·	·
COc1ccccc1CNC(=O)C1(c2ccc(Cl)cc2)CC1	1.8	2.3	-0.6	17.5	-15.9	-0.9	·	·
O=C(CSc1n[nH]c(=O)[nH]c1=O)N1CCCCCC1	-1.2	-8.4	0.5	0.9	12.2	-0.6	·	·
O=C(NCc1ccncc1)c1cc(C(=O)C2CCCCC2)c[nH]1	-1.6	4.7	1.5	30.3*	5.0	-0.9	4.0	-7.0
Cc1ccc(O)c(N=Nc2ccc(S(=O)(=O)N3CCOCC3)cc2)c1	-0.2	18.8	3.4	11.7	12.6	-1.9	·	·
C/C(CC(=O)Nc1cccc(Cl)c1Cl)=N\NC(=O)c1ccccc1C	4.7	2.9	-0.7	29.0*	-1.4	0.8	5.2	2.2
COc1ccc(CCC2=NCCN2C(CC(C)C)c2nc3ccccc3[nH]2)cc1 (stereo unspecified)	-4.0	·	·	·	·	·	·	·
CC(=O)Nc1ccccc1OCCOc1ccc(Br)cc1	0.1	3.9	2.5	35.9*	-4.9	-0.9	1.3	-4.5
Cc1cc(NC(=O)CSc2nc3c(c(-c4cccnc4)c2C#N)CCC3)no1	-0.8	23.5	1.9	46.9*	2.5	2.5	18.8*	57.0*
O=S(=O)(NC1CC2CCC1C2)c1ccc(Br)s1 (stereo unspecified)	4.8	-2.3	1.2	19.9	8.4	-0.8	·	·
CCCCOC(=O)Nc1nnc(Cc2ccc(Cl)cc2)s1	0.9	7.3	0.8	0.6	-4.3	-0.3	·	·
CC(=O)Nc1sc2c(c1C(c1ccc(F)cc1)N1CCOCC1)CCCC2 (stereo unspecified)	-6.2	7.6	2.6	29.5*	16.7	2.1	2.2	5.7
C=CCN(c1ccccc1)S(=O)(=O)c1cccc(C(=O)Nc2cccc(C)n2)c1	1.3	-7.8	1.6	-2.4	·	-3.0	·	·
NS(=O)(=O)c1ccc(CCNC(=O)COC(=O)Cc2ccc(Cl)cc2)cc1	-2.4	·	·	10.4	·	-0.3	·	·
Nc1nc(-c2ccccc2)c(-c2ccccc2)s1	-3.1	2.5	-3.0	4.3	·	-0.2	·	·
O=C(CCc1nc(-c2ccccc2Cl)no1)NCCc1ccccc1	-0.6	-24.6	-0.1	28.7*	2.2	1.0	-1.4	1.9
CC1CCN(S(=O)(=O)c2ccc(NC(=O)c3ccncc3)cc2)CC1	-7.2	5.3	-0.8	0.8	6.2	-2.4	·	·
CC(C)N1C(=O)S/C(=C/c2ccccc2OCc2ccc(C(=O)O)cc2)C1=O	0.6	-0.5	-0.5	31.1*	13.4	-1.4	-3.6	-3.6
SMILES	m5-HT2A agonist	PREPL inhibitor	NTR1 ag	MC4R antag cAMP	Lipid droplet	MC4R ag barr	U2OS cAMP counter	MC4R antag conf
O=C(CN1CCN(CC(=O)Nc2ccccc2Cl)CC1)NCC1(N2CCOCC2)CCCCC1	3.7	·	-0.2	19.6	·	-1.3	·	·
O=C(Nc1ccccc1Cl)c1c(F)c(F)c(F)c(F)c1F	0.7	4.8	3.8	37.3*	·	2.4	49.2*	77.0*
Cc1cc(N2CCN(C)CC2)ccc1NC(=O)c1c2c(nc3ccccc13)CCN(Cc1ccccc1)C2	4.3	7.5	20.2	13.8	-18.0	3.8	·	·
CC1(C)Cc2c(c(N3CCOCC3)nc3snc(NC(=O)c4ccccc4)c23)CO1	0.3	5.5	-0.2	5.3	10.6	0.9	·	·
COc1ccc2c(c1)CCC1(C)CC(=O)C(Br)=C21 (stereo unspecified)	-0.2	·	·	39.5*	·	-0.4	33.7*	52.7*
CCCn1c(CCNc2nc(-c3ccc(Cl)c([N+](=O)[O-])c3)cs2)nc2cc(Cl)c(Cl)cc21	-4.0	12.8	1.6	7.4	-16.7	-0.6	·	·
O=C(O)CCn1c(=O)n(CCC(=O)O)c(=O)n(CCC(=O)O)c1=O	-0.7	5.2	1.5	28.6*	6.3	-3.0	-3.2	-12.4
CCNC(=S)N1CCc2cc(OC)c(OC)cc2C1COc1ccc(OC)cc1 (stereo unspecified)	1.8	9.0	0.4	-5.9	16.1	-1.5	·	·
Nc1ccc(-c2cc(-c3ccc(N)cc3)nc(-c3ccccc3)n2)cc1	-0.2	4.1	2.3	-2.9	-2.1	4.7	·	·
Clc1ccc(C(c2ccccc2)N2CCNCC2)cc1 (stereo unspecified)	-9.0	8.4	0.9	-3.0	·	-1.9	·	·
CCCc1nnc(NC(=O)c2nc(S(=O)(=O)Cc3ccc(C)cc3)ncc2Cl)s1	-0.8	3.2	0.5	52.1*	-17.9	-4.7	21.7*	36.4*
CCOC(=O)c1c(NC(=O)C2c3ccccc3Oc3ccccc32)sc(C(N)=O)c1C	-3.5	6.6	14.8	31.8*	5.0	4.3	6.0	21.7
O=C(Oc1ccccc1C(=O)Nc1ccccc1)c1ccc(Br)c([N+](=O)[O-])c1	0.4	11.5	2.3	35.8*	-2.3	-1.0	11.8	18.2
N#Cc1cccc(NC(=O)c2cc(C3CCCCN3C(=O)c3ccccn3)on2)c1 (stereo unspecified)	1.3	·	·	4.6	·	-1.6	·	·
C=CCn1c(C)cc(/C([O-])=C(/C(=S)Nc2ccc(OC(F)F)cc2)[n+]2ccc(N(C)C)cc2)c1C	-3.8	17.4	0.1	28.6*	7.7	2.1	1.9	4.4
